Converted amounts (≈) assume the structure as drawn.
How the values were obtained:
[1] = DPPH radical scavenging assay; conditions: 30 min, absorbance at 517 nm, triplicate, mean ± SD
Procedure, shortened: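 DPPH dissolved in methanol (180 µL) mixed with 20 µL methanolic compound solutions at 0.1, 1, 10 and 100 μg/mL. Mixture shaken, held 30 min at room temperature in dark, A517. Controls: methanol blank, ascorbic acid positive. Triplicate. % scavenging = (A blank − A test)/A blank × 100; IC50 from concentration–scavenging plot.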

[2] = ABTS radical scavenging assay; conditions: 10 min, absorbance at 734 nm, triplicate, mean ± SD
Procedure, shortened: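 ABTS•+ formed from 7 mM ABTS in water plus 2.45 mM potassium persulfate, kept dark at room temperature 12–16 h, then diluted in methanol to A734 0.70 ± 0.02 at 30 °C. Methanolic compound dilutions (20 µL) added to 180 µL radical, 10 min in dark, A734. Controls: methanol blank, ascorbic acid reference. Fresh radical each run. Triplicate. % scavenging versus blank gives IC50.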

[3] = FRAP assay; conditions: for FRAP (10 μg/mL): absorbance at 593 nm, 30 min, triplicate
Procedure, shortened: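 Working reagent: 300 mM acetate buffer pH 3.6, 10 mM TPTZ in 40 mM HCl, and 20 mM FeCl3·6H2O, mixed 10:1:1 and warmed to 37 °C. Methanolic samples reacted 30 min. Ascorbic acid in water used as standard, methanol as blank. Fe²⁺–TPTZ complex read at 593 nm. Triplicate, mean reported.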

[4] = tested on: Hela cancer cell; assay: SRB anticancer assay, Hela cells; assay type: cell-based, Human
Procedure, shortened: (§1)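 HeLa cells were grown in DMEM; CaSki and MDCK in RPMI-1640. All media had 10% FBS and 1% antibiotic–antimycotic, at 37 °C, 5% CO2. Cells seeded at 5×10^3/well overnight, triplicate, then given four concentrations for 48 h. Untreated cells served as control. SRB staining: ice-cold 70% acetone fixation, 0.4% SRB, Tris solubilisation, A540. IC50 from cancer lines, CC50 from MDCK, TI derived.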

[5] = tested on: Caski cancer cell; assay: SRB anticancer assay, Caski cells; assay type: cell-based
Procedure, shortened: as §1

[6] = SRB cytotoxicity assay, MDCK cells; assay type: cell-based, canine; conditions: dog
Procedure, shortened: as §1

| Compound | IC50 DPPH [1] [µg/mL] | IC50 ABTS [2] [µg/mL] | FRAP absorption value ([3]; Fe3+ reducing power) [nm] | FRAP (10 μg/mL) [3] | TI (therapeutic index) ([4]; CC50 MDCK / IC50 Hela) | IC50 ([4]; Homo sapiens, HeLa, 48 h, read-out: IC50 Hela) [µg/mL] | TI (therapeutic index) ([5]; CC50 MDCK / IC50 Caski) | IC50 ([5]; Homo sapiens, Ca-Ski, 48 h, read-out: IC50 Caski) [µg/mL] | CC50 at 48 h [6] [µg/mL] |
| --- | --- | --- | --- | --- | --- | --- | --- | --- | --- |
| O=C1O[C@H]([C@@H](O)CO)C(O)=C1O [Ascorbic acid] | 10.75 ± 0.66 (≈ 61 µM) | 4.760 ± 0.05 (≈ 27 µM) | 2.140 | 2.140 ± 0.78 | – | – | – | – | – |
| COc1ccc2cc3[n+](cc2c1OC)CCc1cc2c(cc1-3)OCO2 [Berberine] | 33.16 ± 1.60 | 86.29 ± 2.11 | – | 0.001 ± 0.66 | 25.29 | 4.5 ± 0.08 | 20.17 | 5.64 ± 0.11 | 113.8 ± 0.51 |

From PMC5198934 (Saudi Journal of Biological Sciences, 2015)
